In ChEMBL document CHEMBL4400543, “Identification and Characterization of AES-135, a Hydroxamic Acid-Based HDAC Inhibitor That Prolongs Survival in an Orthotopic Mouse Model of Pancreatic Cancer” (J Med Chem, 2019):
Active and inactive are the calls of the source.

Legend:
Panc1005 [1] = experiment: Cytotoxicity against human Panc 10.05 monolayer cells assessed as reduction in tumor spheroid intensity after 72 hrs by Alamar Blue assay; type: functional, cell-based; details: Panc1005, 72 h
Method in brief: (§1)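 Monolayer proliferation of STR-authenticated, mycoplasma-checked patient-derived PDAC lines and mouse KPC cells. Plated at 2000 cells/well, treated 72 h, read by alamarBlue. At least triplicate, n = 3–5.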

[2] = Cytotoxicity against mouse KPC monolayer cells assessed as reduction in tumor spheroid intensity after 72 hrs by Alamar Blue assay; type: functional, cell-based; method in brief: as §1
Panc1005 [3] = experiment: Cytotoxicity against human Panc 10.05 cells assessed as reduction in tumor spheroid area after 72 hrs by Alamar Blue assay; type: functional, cell-based; details: Panc1005, 72 h
Method in brief: (§2)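 3D spheroids of patient-derived PDAC cells (tomato red) alone or with CAF19 cells, plus CAF cultures. Imaging read-outs: area is the μ2 of objects above a tomato red intensity threshold; intensity is summed red or green pixel fluorescence after background removal. n = 3–5.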

Pa03C [4] = experiment: Cytotoxicity against human Pa03C cells assessed as reduction in tumor spheroid intensity after 72 hrs by Alamar Blue assay; type: functional, cell-based; method in brief: as §2
[5] = Cytotoxicity against human […] cells assessed as reduction in tumor spheroid intensity after 72 hrs by Alamar Blue assay; type: cell-based; method in brief: as §2
[6] = molecular target: Protein deacetylase HDAC6 (Homo sapiens) (UniProt Q9UBN7); experiment: Inhibition of recombinant human HDAC6 expressed in SF9 baculoviral system at 10 uM using FAM-labeled acetylated peptide as substrate by EMSA relative to control
Protein deacetylase HDAC6 (Homo sapiens), sequence (Q9UBN7 whole entry): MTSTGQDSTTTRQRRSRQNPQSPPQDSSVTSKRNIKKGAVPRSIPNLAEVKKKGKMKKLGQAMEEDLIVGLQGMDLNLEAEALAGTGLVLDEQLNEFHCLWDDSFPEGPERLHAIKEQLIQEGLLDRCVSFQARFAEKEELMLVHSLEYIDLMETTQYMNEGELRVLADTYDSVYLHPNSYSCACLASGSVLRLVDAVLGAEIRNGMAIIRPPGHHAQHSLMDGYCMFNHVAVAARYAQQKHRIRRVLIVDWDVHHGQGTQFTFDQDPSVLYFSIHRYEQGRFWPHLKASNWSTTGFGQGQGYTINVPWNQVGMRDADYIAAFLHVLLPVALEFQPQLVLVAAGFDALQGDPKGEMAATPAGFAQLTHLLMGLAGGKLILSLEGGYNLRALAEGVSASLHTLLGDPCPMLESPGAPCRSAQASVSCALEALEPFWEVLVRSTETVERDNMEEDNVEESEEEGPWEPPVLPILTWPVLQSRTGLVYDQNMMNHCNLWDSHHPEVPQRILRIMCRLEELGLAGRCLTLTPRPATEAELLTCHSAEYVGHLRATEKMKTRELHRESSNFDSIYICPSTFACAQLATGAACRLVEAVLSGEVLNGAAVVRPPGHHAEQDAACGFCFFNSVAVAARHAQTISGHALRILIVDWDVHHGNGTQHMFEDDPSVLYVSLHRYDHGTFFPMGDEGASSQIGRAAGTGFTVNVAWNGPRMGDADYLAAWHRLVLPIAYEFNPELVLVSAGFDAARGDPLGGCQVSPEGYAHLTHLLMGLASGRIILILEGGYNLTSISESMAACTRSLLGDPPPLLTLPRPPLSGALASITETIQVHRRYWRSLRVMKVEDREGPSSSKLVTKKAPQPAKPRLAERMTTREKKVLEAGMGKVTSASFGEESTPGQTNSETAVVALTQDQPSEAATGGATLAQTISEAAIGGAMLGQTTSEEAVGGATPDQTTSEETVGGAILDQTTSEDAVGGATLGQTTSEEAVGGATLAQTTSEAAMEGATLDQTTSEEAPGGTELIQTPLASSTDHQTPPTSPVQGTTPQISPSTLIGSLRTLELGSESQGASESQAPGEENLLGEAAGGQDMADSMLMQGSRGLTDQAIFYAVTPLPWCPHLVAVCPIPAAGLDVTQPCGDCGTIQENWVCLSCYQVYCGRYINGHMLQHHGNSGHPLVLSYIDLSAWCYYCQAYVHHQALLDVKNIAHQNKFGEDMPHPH
Method in brief: (§3)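 Single-point screen at 10 μM compound, using full-length recombinant human enzyme expressed in Sf9 cells. Buffer was HEPES pH 7.5 with KCl, BSA and Triton X-100, and 1% DMSO. Final enzyme was 0.5 nM for HDAC3, 60 nM for HDAC6 and 5.0 nM for HDAC8, with 1 μM FAM-acetylated peptide. Percent inhibition was derived from the product sum ratio relative to DMSO-only (0%) and no-enzyme (100%) controls.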

[7] = molecular target: Signal transducer and activator of transcription 3 (Homo sapiens) (UniProt P40763); experiment: Inhibition of STAT3 phosphorylation at S727 residue in human BTSC 143EF cells at 1 to 10 uM after 24 hrs by Western blot method; type: cell-based
Signal transducer and activator of transcription 3 (Homo sapiens), sequence (P40763 whole entry): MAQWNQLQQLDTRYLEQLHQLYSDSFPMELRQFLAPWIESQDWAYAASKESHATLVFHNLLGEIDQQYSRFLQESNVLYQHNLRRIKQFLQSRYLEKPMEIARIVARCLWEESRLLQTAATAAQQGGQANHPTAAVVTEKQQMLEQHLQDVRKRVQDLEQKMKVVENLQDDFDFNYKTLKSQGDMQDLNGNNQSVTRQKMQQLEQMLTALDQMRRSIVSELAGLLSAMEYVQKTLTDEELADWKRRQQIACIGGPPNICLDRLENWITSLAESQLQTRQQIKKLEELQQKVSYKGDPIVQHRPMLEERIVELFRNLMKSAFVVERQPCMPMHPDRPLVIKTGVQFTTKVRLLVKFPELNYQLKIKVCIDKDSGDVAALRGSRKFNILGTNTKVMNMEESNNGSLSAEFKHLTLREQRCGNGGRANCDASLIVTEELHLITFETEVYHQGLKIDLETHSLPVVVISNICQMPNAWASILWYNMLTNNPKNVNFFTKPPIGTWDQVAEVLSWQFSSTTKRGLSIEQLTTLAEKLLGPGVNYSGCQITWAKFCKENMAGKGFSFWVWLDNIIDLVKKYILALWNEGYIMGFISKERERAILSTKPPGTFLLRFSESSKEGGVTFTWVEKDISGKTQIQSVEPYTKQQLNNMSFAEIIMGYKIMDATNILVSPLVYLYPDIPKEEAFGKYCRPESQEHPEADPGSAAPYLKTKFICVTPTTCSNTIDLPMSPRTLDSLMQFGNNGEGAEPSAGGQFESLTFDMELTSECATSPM
Method in brief: (§4)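 BTSCs dissociated to single cells and treated with drug or DMSO. Lysed in RIPA buffer with protease inhibitors. 20 μg lysate run on SDS-PAGE and transferred to nitrocellulose. Blocked in 5% milk, primary antibody overnight at 4 °C, then HRP secondary for 1 h.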

Pa03C [8] = experiment: Cytotoxicity against human Pa03C monolayer cells assessed as reduction in tumor spheroid intensity after 72 hrs by Alamar Blue assay; type: functional, cell-based; method in brief: as §1
Histone deacetylase 8 = molecular target: T1, Histone deacetylase 8 (Homo sapiens, UniProt Q9BY41); experiment: Inhibition of recombinant human HDAC8 expressed in SF9 baculoviral system using FAM-labeled acetylated peptide as substrate by EMSA
T1 sequence (Q9BY41 whole entry): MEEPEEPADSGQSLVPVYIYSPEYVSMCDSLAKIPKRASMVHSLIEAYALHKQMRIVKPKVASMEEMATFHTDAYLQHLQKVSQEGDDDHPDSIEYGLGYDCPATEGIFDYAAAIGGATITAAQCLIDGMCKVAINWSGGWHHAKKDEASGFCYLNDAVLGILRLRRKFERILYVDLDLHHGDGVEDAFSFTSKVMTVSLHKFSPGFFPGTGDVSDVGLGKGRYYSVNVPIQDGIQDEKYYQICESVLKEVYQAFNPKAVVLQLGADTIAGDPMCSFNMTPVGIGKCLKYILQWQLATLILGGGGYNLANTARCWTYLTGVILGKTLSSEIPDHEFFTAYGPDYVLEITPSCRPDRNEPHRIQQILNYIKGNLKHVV
Method in brief: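 Full-length recombinant human enzyme from an Sf9 baculovirus system, in 100 mM HEPES pH 7.5 with 25 mM KCl, 0.1% BSA, 0.01% Triton X-100 and 1% DMSO. Final enzyme was 0.5 nM for HDAC3, 60 nM for HDAC6 and 5.0 nM for HDAC8. FAM-acetylated peptide was 1 μM. The read-out was product/(substrate+product) by microfluidic mobility shift, with inhibition set against DMSO and no-enzyme controls (quadruplicate). Compounds were tested at 12 threefold-spaced concentrations, and IC50 came from a four-parameter sigmoid fit.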

[9] = molecular target: Histone deacetylase 1 (Homo sapiens) (UniProt Q13547); experiment: Inhibition of recombinant human HDAC1 expressed in SF9 baculoviral system at 10 uM using FAM-labeled acetylated peptide as substrate by EMSA relative to control
Histone deacetylase 1 (Homo sapiens), sequence (Q13547 whole entry): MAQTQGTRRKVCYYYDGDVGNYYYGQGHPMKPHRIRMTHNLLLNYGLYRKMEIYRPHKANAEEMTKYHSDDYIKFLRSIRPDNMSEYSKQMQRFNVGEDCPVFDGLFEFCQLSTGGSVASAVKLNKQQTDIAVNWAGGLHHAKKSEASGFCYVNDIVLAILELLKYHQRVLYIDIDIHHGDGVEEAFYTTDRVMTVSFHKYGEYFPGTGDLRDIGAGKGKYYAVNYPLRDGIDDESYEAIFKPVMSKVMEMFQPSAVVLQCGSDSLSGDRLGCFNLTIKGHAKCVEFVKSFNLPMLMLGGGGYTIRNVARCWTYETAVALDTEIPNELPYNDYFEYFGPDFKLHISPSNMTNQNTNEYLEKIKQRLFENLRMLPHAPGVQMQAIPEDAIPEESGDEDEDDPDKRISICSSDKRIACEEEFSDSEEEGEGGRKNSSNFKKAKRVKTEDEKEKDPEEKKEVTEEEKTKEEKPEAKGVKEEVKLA
Method in brief: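 Full-length recombinant human HDACs from an Sf9 baculovirus system. Single-point screen at 10 μM by microfluidic mobility-shift assay with FAM-labeled acetylated peptide substrate. Buffer: 100 mM HEPES pH 7.5, 25 mM KCl, 0.1% BSA, 0.01% Triton X-100, 1% DMSO. % inhibition from product/(substrate + product) against no-inhibitor and no-enzyme controls.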

[10] = Drug recovery in CD1 mouse plasma after 6 hrs by LC-ESI MS analysis; type: ADME, cell-free; details: read-out: Drug recovery
[11] = molecular target: Signal transducer and activator of transcription 3 (Homo sapiens) (UniProt P40763); experiment: Inhibition of STAT3 phosphorylation at S727 residue in human BTSC 100EF cells at 1 to 10 uM after 24 hrs by Western blot method; type: cell-based; method in brief: as §4
[12] = Drug uptake in NSG mouse serum at 20 mg/kg, ip administered as single dose and measured at 24 hrs by HPLC-MS/MS analysis; type: ADME, organism-based; details: read-out: Drug uptake
Method in brief: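 NSG mice given a single 20 mg/kg IP dose in Cremophor EL/EtOH (1:1, 4% final volume)/sterile saline. Tail-vein blood at 0.5, 1, 2, 4, 8 and 24 h, n = 2. Drug quantified in serum/plasma. Half-life and clearance calculated assuming 100% bioavailability.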

[13] = Cytotoxicity against human Pa02C monolayer cells assessed as reduction in tumor spheroid intensity after 72 hrs by Alamar Blue assay; type: functional, cell-based; method in brief: as §1
Pa03C [14] = experiment: Cytotoxicity against human Pa03C cells assessed as reduction in tumor spheroid intensity after 72 hrs in presence of human CAF19 cells by Alamar Blue assay; type: functional, cell-based; method in brief: as §2
Histone deacetylase 3 = Histone deacetylase 3 (Homo sapiens, UniProt O15379); experiment: Inhibition of recombinant human HDAC3 expressed in SF9 baculoviral system at 10 uM using FAM-labeled acetylated peptide as substrate by EMSA relative to control; method in brief: as §3
Histone deacetylase 3, sequence (O15379 whole entry): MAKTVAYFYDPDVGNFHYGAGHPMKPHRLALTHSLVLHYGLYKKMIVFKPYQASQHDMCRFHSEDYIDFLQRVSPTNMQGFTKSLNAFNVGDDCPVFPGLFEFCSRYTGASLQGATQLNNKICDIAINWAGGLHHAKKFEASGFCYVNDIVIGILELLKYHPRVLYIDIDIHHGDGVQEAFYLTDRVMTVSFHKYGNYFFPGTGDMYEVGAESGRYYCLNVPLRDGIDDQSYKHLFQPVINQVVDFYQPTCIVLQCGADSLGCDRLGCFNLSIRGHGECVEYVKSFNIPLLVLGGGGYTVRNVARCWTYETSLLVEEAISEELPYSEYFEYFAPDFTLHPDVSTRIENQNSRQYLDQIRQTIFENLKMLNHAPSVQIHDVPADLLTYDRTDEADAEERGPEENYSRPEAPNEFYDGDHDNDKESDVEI

[15] = Selectivity ratio of IC50 for human CAF19 cells to IC50 for human Panc 10.05 cells
Homo sapiens = organism: Homo sapiens; experiment: Cytotoxicity against human D458 cells at 39 nM after 72 hrs by Presto Blue assay; type: functional, cell-based
Method in brief: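 D425 and D458 medulloblastoma cells in DMEM high glucose with 20% FBS, seeded at 1000 cells/well in medium with 1% FBS. Twofold dilutions from 20 μM down to 39 nM. Exposed 3 days at 37 °C. Presto Blue added about 4 h before fluorescence read (540–570 nm). IC50 from % viability versus log concentration.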

Mus musculus = experiment: Antitumor activity against mouse KPC cells allografted in […] C57BI/6 mouse assessed as mean survival time at 50 mg/kg, ip administered daily for 5 days per week for 1 month starting on day 7 post implantation (reference value: 29.5 days); type: functional, organism-based

CC(C)(C)c1ccc(CN(C(=O)CN(Cc2c(F)c(F)c(F)c(F)c2F)S(=O)(=O)c2ccc(F)cc2)c2ccc(C(=O)NO)cc2)cc1
IC50 (Panc1005 [1]): 3.9 µM
IC50 [2]: 1.3 µM
IC50 (Panc1005 [3]): 0.97 µM
IC50 (Pa03C [4]): 1.33 µM
IC50 [5]: 3.4 to 4.5 µM
inhibition [6]: 98%
inhibition [7]: inactive
IC50 (Pa03C [8]): 3.4 µM
IC50 (Histone deacetylase 8): > 1 µM
inhibition [9]: 72%
remaining at 6 h [10]: 16 to 20%
inhibition [11]: inactive
concentration at 24 h [12]: 265 ng/mL
IC50 [13]: 4.6 µM
IC50 (Pa03C [14]): 1.56 µM
inhibition (Histone deacetylase 3): 98%
Ratio IC50 [15]: 5 - 6
Activity (Homo sapiens): Active
Activity (Mus musculus): inactive
